Laboratory results taken from ChEMBL document CHEMBL5678815 (Clin Cancer Res, 2017).
Active and inactive are the calls of the source. No cut-off for these calls is given here.

Tests used:
[1] = tested on: Proto-oncogene tyrosine-protein kinase receptor Ret (Homo sapiens), P07949 [V804L]; test: Inhibition of human RET V804L assessed as remaining activity at 1 uM by ATP-competition binding assay relative to control
Procedure, shortened: (§1)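 KINOMEscan ATP-site-dependent competition binding assay across a 395-kinase human panel including mutants; compound tested at 1μM; binding expressed relative to control signal.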

[2] = target: cAMP-dependent protein kinase catalytic subunit beta (Homo sapiens) (UniProt P22694); test: Inhibition of human PKAC-beta assessed as remaining activity at 1 uM by ATP-competition binding assay relative to control
Procedure, shortened: (§2)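 Single-concentration (1 μM) screen in an ATP-site-dependent competition binding assay (KINOMEscan, outsourced) covering 395 human kinases, mutants included. Non-covalent binding was read as the remaining signal relative to the control signal.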

[3] = target: Dual specificity testis-specific protein kinase 1 (Homo sapiens) (UniProt Q15569); test: Inhibition of human TESK1 assessed as remaining activity at 1 uM by ATP-competition binding assay relative to control; procedure, shortened: as §2
[4] = target: Fibroblast growth factor receptor 3 (Homo sapiens) (UniProt P22607); test: Inhibition of human FGFR3 assessed as remaining activity at 1 uM by ATP-competition binding assay relative to control
Procedure, shortened: (§3)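 Single-point profiling at 1μM in an ATP-site-dependent competition binding assay across a panel of 395 human kinases, including mutant forms. The read-out is kinase binding signal in the presence of test agent, expressed as inhibition relative to the control signal. This screen assessed noncovalent binding interactions.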

[5] = target: Proto-oncogene tyrosine-protein kinase Src (Homo sapiens) (UniProt P12931); test: Inhibition of human SRC assessed as remaining activity at 1 uM by ATP-competition binding assay relative to control; procedure, shortened: as §2
[6] = tested on: Fibroblast growth factor receptor 3 (Homo sapiens), P22607 [G697C]; test: Inhibition of human FGFR3 G697C mutant assessed as remaining activity at 1 uM by ATP-competition binding assay relative to control; procedure, shortened: as §3
[7] = target: 5'-AMP-activated protein kinase catalytic subunit alpha-2 (Homo sapiens) (UniProt P54646); test: Inhibition of human AMPK-alpha2 assessed as remaining activity at 1 uM by ATP-competition binding assay relative to control
Procedure, shortened: (§4)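 KINOMEscan ATP-site-dependent competition binding panel of 395 human kinases, with compound tested at 1 μM. Binding is reported as remaining signal relative to control.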

[8] = target: Serine/threonine-protein kinase pim-3 (Homo sapiens) (UniProt Q86V86); test: Inhibition of human PIM3 assessed as remaining activity at 1 uM by ATP-competition binding assay relative to control; procedure, shortened: as §2
[9] = tested on: Epidermal growth factor receptor (Homo sapiens), P00533 [UNDEFINED MUTATION]; test: Inhibition of human EGFR E746-A750del mutant assessed as remaining activity at 1 uM by ATP-competition binding assay relative to control; procedure, shortened: as §1
[10] = target: Tyrosine-protein kinase JAK1 (Homo sapiens) (UniProt P23458); test: Inhibition of human JAK1 JH2 domain assessed as remaining activity at 1 uM by ATP-competition binding assay relative to control; procedure, shortened: as §3
[11] = target: Mitogen-activated protein kinase kinase kinase 11 (Homo sapiens) (UniProt Q16584); test: Inhibition of human MLK3 assessed as remaining activity at 1 uM by ATP-competition binding assay relative to control; procedure, shortened: as §3
CLL mononuclear cell = test: Antileukemic activity against human CLL mononuclear cells xenografted NSG mouse assessed as reduction in splenic tumor burden at 0.3 mg/ml preadministered with compound via drinking water and measured after 3 weeks by flow cytometry analysis; format: functional, cell-based
Procedure, shortened: (§5)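 Primary CLL patient mononuclear cells (1 × 10^8 per mouse) engrafted into NSG mice on day 0 after busulfan priming on day −1. Vehicle or drug was given in drinking water from day −1. Mice were killed 3 weeks after engraftment; spleens homogenized, filtered and RBC-lysed; whole blood collected. Six patients, 2–5 mice per patient; paired t-test per patient.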

[12] = target: Hepatocyte growth factor receptor (Homo sapiens) (UniProt P08581); test: Inhibition of human MET assessed as remaining activity at 1 uM by ATP-competition binding assay relative to control; procedure, shortened: as §3
[13] = target: LIM domain kinase 1 (Homo sapiens) (UniProt P53667); test: Inhibition of human LIMK1 assessed as remaining activity at 1 uM by ATP-competition binding assay relative to control; procedure, shortened: as §3
[14] = target: Serine/threonine-protein kinase 3 (Homo sapiens) (UniProt Q13188); test: Inhibition of human MST2 assessed as remaining activity at 1 uM by ATP-competition binding assay relative to control; procedure, shortened: as §3
[15] = target: Calcium/calmodulin-dependent protein kinase type 1D (Homo sapiens) (UniProt Q8IU85); test: Inhibition of human CAMK1D assessed as remaining activity at 1 uM by ATP-competition binding assay relative to control; procedure, shortened: as §4
[16] = target: Tyrosine-protein kinase JAK2 (Homo sapiens) (UniProt O60674); test: Inhibition of human JAK2 JH1 domain assessed as remaining activity at 1 uM by ATP-competition binding assay relative to control
Procedure, shortened: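 Compound at 1μM was screened in an ATP-site-dependent competition binding assay (KINOMEscan) against a 395-kinase human panel. Signal was expressed relative to control.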

[17] = target: Casein kinase I isoform alpha-like (Homo sapiens) (UniProt Q8N752); test: Inhibition of human CSNK1A1L assessed as remaining activity at 1 uM by ATP-competition binding assay relative to control; procedure, shortened: as §4
[18] = target: Mitogen-activated protein kinase 14 (Homo sapiens) (UniProt Q16539); test: Inhibition of human P38alpha assessed as remaining activity at 1 uM by ATP-competition binding assay relative to control; procedure, shortened: as §3
[19] = target: RAF proto-oncogene serine/threonine-protein kinase (Homo sapiens) (UniProt P04049); test: Inhibition of human RAF1 assessed as remaining activity at 1 uM by ATP-competition binding assay relative to control; procedure, shortened: as §2
[20] = target: Serine/threonine-protein kinase SIK1 (Homo sapiens) (UniProt P57059); test: Inhibition of human SIK assessed as remaining activity at 1 uM by ATP-competition binding assay relative to control; procedure, shortened: as §2
[21] = Antileukemic activity against human CLL mononuclear cells xenografted NSG mouse assessed as inhibition in cell proliferation measuring by Ki67 expression level at 0.3 to 0.16 mg/ml preadministered with compound via drinking water and measured after 3 weeks by flow cytometry analysis relative to control; format: functional; conditions: dose 0.3-0.16 mg/ml, at 0.16 to 0.3 mg/mL; procedure, shortened: as §5
[22] = target: Serine/threonine-protein kinase 17B (Homo sapiens) (UniProt O94768); test: Inhibition of human DRAK2 assessed as remaining activity at 1 uM by ATP-competition binding assay relative to control; procedure, shortened: as §4
[23] = target: Cyclin-dependent kinase 15 (Homo sapiens) (UniProt Q96Q40); test: Inhibition of human PFTAIRE2 assessed as remaining activity at 1 uM by ATP-competition binding assay relative to control; procedure, shortened: as §3
[24] = target: Serine/threonine-protein kinase 4 (Homo sapiens) (UniProt Q13043); test: Inhibition of human MST1 assessed as remaining activity at 1 uM by ATP-competition binding assay relative to control; procedure, shortened: as §3
[25] = tested on: Mast/stem cell growth factor receptor Kit (Homo sapiens), P10721 [V559D,T670I]; test: Inhibition of human KIT V559D/T670I mutant assessed as remaining activity at 1 uM by ATP-competition binding assay relative to control; procedure, shortened: as §3

Proto-oncogene tyrosine-protein kinase Src (Homo sapiens), sequence (P12931 2-536 limits assumed): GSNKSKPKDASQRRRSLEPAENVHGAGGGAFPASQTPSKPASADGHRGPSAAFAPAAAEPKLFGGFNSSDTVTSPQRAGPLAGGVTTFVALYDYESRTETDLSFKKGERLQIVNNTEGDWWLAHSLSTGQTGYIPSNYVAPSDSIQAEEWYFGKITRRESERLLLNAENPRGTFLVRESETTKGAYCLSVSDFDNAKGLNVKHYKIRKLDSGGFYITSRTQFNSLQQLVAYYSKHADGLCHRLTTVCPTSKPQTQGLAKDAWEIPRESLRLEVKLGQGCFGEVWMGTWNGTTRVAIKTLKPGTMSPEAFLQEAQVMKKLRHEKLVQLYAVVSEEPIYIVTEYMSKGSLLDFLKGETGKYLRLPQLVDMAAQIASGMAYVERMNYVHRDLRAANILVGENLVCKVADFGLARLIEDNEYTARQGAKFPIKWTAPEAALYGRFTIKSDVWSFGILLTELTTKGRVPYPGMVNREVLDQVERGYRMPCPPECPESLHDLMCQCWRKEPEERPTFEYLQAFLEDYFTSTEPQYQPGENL
Tyrosine-protein kinase JAK2 (Homo sapiens), sequence (O60674 whole entry, the tested form may be a part): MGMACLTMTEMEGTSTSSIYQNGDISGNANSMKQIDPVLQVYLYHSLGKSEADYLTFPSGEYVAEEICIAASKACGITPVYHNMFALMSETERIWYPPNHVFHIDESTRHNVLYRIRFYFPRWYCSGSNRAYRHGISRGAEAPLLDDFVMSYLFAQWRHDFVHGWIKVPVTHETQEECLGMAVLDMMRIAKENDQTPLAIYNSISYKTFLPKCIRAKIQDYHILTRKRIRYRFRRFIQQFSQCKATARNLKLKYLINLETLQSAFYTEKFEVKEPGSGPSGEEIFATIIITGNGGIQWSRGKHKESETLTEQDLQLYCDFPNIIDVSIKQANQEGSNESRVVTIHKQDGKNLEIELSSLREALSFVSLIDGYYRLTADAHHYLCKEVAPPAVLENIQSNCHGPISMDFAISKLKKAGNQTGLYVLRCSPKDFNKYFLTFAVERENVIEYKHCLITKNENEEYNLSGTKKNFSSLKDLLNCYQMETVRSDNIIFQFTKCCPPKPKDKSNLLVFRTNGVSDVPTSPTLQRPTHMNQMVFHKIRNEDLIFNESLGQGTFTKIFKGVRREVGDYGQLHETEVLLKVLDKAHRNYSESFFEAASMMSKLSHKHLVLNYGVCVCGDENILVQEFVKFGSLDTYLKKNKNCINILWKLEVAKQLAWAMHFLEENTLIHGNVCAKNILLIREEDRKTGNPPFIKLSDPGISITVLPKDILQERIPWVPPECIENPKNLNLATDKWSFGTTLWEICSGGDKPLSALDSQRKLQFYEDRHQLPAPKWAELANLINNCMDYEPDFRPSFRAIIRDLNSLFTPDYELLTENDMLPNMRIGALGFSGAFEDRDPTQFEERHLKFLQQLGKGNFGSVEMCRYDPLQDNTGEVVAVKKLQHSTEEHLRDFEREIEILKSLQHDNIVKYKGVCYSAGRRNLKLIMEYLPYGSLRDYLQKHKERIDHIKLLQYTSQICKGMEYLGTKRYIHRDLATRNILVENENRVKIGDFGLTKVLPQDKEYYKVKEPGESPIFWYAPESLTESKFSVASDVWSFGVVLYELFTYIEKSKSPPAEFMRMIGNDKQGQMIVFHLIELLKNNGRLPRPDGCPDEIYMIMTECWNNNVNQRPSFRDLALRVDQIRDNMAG
Calcium/calmodulin-dependent protein kinase type 1D (Homo sapiens), sequence (Q8IU85 whole entry, looked up, the tested form may be a part): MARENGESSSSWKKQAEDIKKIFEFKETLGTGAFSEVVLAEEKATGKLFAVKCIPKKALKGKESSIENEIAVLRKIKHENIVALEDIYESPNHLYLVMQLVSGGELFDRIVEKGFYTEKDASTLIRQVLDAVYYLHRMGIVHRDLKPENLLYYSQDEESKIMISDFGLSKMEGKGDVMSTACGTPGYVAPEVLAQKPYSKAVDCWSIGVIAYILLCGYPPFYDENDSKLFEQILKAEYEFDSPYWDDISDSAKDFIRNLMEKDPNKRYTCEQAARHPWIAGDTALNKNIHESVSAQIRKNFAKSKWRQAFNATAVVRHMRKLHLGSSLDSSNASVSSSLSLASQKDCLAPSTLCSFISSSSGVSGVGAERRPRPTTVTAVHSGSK
Serine/threonine-protein kinase 4 (Homo sapiens), sequence (Q13043 whole entry): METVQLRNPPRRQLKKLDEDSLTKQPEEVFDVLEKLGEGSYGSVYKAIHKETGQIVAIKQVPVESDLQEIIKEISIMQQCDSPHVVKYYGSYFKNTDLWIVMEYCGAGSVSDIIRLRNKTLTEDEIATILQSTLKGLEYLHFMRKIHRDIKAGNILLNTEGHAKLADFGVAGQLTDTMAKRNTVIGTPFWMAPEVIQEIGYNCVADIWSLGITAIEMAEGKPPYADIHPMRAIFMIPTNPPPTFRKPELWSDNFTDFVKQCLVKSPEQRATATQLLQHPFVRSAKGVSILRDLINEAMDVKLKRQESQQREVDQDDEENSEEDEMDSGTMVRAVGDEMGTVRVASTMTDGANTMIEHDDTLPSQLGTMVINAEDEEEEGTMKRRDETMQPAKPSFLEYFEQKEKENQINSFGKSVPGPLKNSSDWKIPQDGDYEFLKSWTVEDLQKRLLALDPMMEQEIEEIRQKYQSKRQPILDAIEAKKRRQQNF
Serine/threonine-protein kinase 17B (Homo sapiens), sequence (O94768 whole entry): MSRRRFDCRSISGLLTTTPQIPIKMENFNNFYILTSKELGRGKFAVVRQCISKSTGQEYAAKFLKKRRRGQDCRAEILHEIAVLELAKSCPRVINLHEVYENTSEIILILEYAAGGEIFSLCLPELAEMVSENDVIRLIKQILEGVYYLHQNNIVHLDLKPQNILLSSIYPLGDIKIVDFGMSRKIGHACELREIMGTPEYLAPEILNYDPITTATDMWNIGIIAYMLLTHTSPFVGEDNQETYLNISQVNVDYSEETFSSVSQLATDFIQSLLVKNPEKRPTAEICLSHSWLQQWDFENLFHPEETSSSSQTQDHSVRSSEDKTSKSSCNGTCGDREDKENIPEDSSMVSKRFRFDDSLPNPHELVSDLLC
Proto-oncogene tyrosine-protein kinase receptor Ret (Homo sapiens), P07949 [V804L], sequence (P07949 whole entry V804L): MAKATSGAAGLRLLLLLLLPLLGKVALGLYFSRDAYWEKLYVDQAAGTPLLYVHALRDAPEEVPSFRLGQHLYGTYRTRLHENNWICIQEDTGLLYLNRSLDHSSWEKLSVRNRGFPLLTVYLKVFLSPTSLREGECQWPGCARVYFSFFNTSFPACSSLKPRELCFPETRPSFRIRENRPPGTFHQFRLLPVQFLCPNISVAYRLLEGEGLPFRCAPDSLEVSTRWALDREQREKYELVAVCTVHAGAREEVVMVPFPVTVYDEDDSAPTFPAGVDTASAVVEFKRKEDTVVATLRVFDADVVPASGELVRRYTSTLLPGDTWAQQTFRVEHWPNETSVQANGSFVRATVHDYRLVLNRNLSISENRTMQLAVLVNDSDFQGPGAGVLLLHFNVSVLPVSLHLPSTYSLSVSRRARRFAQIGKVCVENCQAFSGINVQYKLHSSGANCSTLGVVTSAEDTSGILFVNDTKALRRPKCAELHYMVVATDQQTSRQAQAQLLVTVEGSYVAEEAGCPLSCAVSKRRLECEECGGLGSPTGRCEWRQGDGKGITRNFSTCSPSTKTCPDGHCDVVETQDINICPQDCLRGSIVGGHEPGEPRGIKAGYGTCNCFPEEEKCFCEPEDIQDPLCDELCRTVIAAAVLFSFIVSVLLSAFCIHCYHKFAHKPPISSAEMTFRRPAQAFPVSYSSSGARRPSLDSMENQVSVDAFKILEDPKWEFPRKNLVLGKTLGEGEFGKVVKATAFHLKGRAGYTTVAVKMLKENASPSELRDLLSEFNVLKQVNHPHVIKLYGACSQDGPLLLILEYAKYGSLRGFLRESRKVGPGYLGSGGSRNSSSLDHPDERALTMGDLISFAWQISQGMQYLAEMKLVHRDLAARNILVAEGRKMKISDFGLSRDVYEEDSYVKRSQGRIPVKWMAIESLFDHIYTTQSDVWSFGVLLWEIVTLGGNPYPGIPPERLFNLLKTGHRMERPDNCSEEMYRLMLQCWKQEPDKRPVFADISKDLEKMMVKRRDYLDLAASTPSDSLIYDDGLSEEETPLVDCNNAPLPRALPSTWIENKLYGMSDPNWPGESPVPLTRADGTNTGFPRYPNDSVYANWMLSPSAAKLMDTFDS
LIM domain kinase 1 (Homo sapiens), sequence (P53667 whole entry, looked up, the tested form may be a part): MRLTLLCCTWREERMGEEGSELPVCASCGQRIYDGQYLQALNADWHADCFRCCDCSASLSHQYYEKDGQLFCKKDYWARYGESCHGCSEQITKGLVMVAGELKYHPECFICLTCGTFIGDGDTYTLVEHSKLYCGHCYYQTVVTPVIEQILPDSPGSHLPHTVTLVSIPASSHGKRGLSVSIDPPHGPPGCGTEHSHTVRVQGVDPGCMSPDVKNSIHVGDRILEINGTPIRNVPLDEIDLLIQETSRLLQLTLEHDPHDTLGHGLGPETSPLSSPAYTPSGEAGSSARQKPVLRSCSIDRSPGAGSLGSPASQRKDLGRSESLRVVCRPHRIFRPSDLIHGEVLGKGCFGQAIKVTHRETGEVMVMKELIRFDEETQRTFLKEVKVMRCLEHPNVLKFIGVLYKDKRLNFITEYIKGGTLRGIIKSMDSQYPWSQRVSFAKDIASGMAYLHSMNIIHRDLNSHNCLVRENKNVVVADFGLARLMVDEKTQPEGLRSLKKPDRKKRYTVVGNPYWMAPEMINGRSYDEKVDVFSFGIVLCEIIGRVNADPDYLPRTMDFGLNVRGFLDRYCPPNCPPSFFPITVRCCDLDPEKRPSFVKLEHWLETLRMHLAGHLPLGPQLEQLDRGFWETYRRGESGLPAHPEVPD

`CC#CC(=O)N1CCC[C@H]1c1nc(-c2ccc(C(=O)Nc3ccccn3)cc2)c2c(N)nccn12` [ACALABRUTINIB] gave an Activity [1] of 93%, an Activity [2] of 88% and an Activity [3] of 83%. For the same compound, the Activity [4] was 87%, the Activity [5] was 78% and the Activity [6] was 77%. The Activity [7] was 84%, the Activity [8] was 84% and the Activity [9] was 85%. The Activity [10] was 71%, the Activity [11] was 94% and the Activity (CLL mononuclear cell) was “Active”. The Activity [12] was 91%, the Activity [13] was 13% and the Activity [14] was 65%. The Activity [15] was 98%, the Activity [16] was 81% and the Activity [17] was 92%. It also gave an Activity [18] of 84%, an Activity [19] of 77% and an Activity [20] of 88%. The “inhibition (INH)” value [21] was 50%, the Activity [22] was 88% and the Activity [23] was 76%. It also gave an Activity [24] of 87% and an Activity [25] of 55%.
